Results from publication PMC6852655 (International Journal of Cancer, 2019).

Assays:
[1] = In vivo metabolic stability, mouse blood 5 min pi, without or with PA; parameters: species or system Swiss albino mice; conditions: peripheral mouse blood, HPLC; for Intact radiopeptide, 5 min pi (+ phosphoramidon): PA coinjected, n=2; for Intact radiopeptide, 5 min pi: radioligand alone, n=3
In short: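 Healthy male Swiss albino mice (30 ± 5 g) were injected with the 177Lu-labelled test peptide alone (n = 3) or with coinjected phosphoramidon (n = 2). Blood was collected at 5 min pi and analysed by HPLC radiochromatography for the percentage of intact radioligand.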

[2] = tested on: PC-3 xenografts; assay: Influence of PA coinjection on biodistribution; format: in vivo, BALB/c nu/nu mice; conditions: 1 hr pi
[3] = tested on: PC-3 xenografts; assay: Influence of injected peptide dose on biodistribution; format: in vivo, BALB/c nu/nu mice; conditions: 750 pmol in comparison to 50 pmol, 1 hr pi
In short: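 PC-3-xenografted BALB/c nu/nu mice (17 ± 2 g; tumours 0.19 ± 0.06 g) were injected with 80 kBq of the 177Lu-labelled test peptide at a total peptide dose of 50, 100, 250, 500 or 750 pmol/animal, with phosphoramidon coinjection. Tumour and organ uptake were measured at 1 hr pi; tumour slices were also examined by ex vivo autoradiography.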

[4] = tested on: PC-3 xenografts; assay: Biodistribution over time; format: in vivo, BALB/c nu/nu mice; conditions: 24 hr pi vs peak at 1 hr pi, 100 pmol
In short: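 PC-3-xenografted BALB/c nu/nu mice received the 177Lu-labelled test peptide (80 kBq, 100 pmol/animal, 100 μl) with coinjected NEP inhibitor phosphoramidon. Animals were euthanized at 0.5, 1, 2, 4, 24, 48 and 90 hr pi, and tumour and organ activity uptake were measured.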

[5] = tested on: PC-3 xenografts; assay: Dosimetry estimates; parameters: species or system BALB/c nu/nu mice; conditions: per 60 MBq treatment cycle (200 pmol)
In short: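 Organ absorbed doses were estimated for a 100 pmol injection of the 177Lu-labelled test peptide. The estimate used time-course biodistribution data from PC-3-xenografted nude mice and a MOBY-phantom dosimetry model. Other peptide masses were scaled by the ratio of 1 hr uptake at 50–250 pmol to the 100 pmol 1 hr uptake; uptake versus mass was fitted with exponential curves. Doses were expressed per 60 MBq cycle.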

[6] = tested on: PC-3 xenografts; assay: Experimental in vivo therapy; parameters: species or system BALB/c nu/nu mice

In the case of CC(C)C[C@H](NC(=O)C[C@H](O)[C@H](CC(C)C)NC(=O)[C@H](Cc1c[nH]cn1)NC(=O)CNC(=O)[C@@H](NC(=O)[C@H](C)NC(=O)[C@H](Cc1c[nH]c2ccccc12)NC(=O)[C@H](CCC(N)=O)NC(=O)[C@@H](Cc1ccccc1)NC(=O)COCCOCCNC(=O)CCC(C(=O)O)N1CCN(CC(=O)O)CCN(CC(=O)O)CCN(CC(=O)O)CC1)C(C)C)C(N)=O (stereo partly drawn) [^177Lu-DOTAGA-PEG2-RM26, metal not drawn], the “Intact radiopeptide, 5 min pi (+ phosphoramidon)” value [1] is reported as greater than 98%, the “Intact radiopeptide, 5 min pi” value [1] is reported as 70.7 ± 3.1% and the “Increase of pancreatic uptake with PA” value ([2]; 50 pmol, PA vs control) is reported as “threefold”. For the same compound, the “Increase of tumor uptake with PA” value ([2]; 50 pmol, PA vs control) was 1.6 fold, the “Amplification of tumor uptake with PA” value ([2]; PA coinjection) was 60% and the “Decrease of tumor uptake” value [3] was “threefold”. The “Decrease of tumor uptake” value [4] was “fourfold”, the “Estimated absorbed dose to the kidneys” value [5] was 5 Gy and the “Estimated absorbed dose to the tumor” value [5] was 11 Gy. The “Median survival compared with controls” value ([6]; 6 cycles iv every second day, n=11-12) was “significant prolongation of median survival” and the Tumor growth ([6]; 6 cycles, 200 pmol/60 MBq, +PA) was “significant inhibition of tumor growth”.
In the case of CC(C)C[C@H](NC(=O)C[C@H](O)[C@H](CC(C)C)NC(=O)[C@H](Cc1c[nH]cn1)NC(=O)CNC(=O)[C@@H](NC(=O)[C@H](C)NC(=O)[C@H](Cc1c[nH]c2ccccc12)NC(=O)[C@H](CCC(N)=O)NC(=O)[C@@H](Cc1ccccc1)NC(=O)COCCOCCNC(=O)CN1CCN(CC(=O)O)CCN(CC(=O)O)CCN(CC(=O)O)CC1)C(C)C)C(N)=O [^177Lu-DOTA-PEG2-RM26, metal not drawn], the “Intact radiopeptide, 5 min pi (+ phosphoramidon)” value [1] is reported as greater than 96% and the “Intact radiopeptide, 5 min pi” value [1] is reported as 64.7 ± 4.6%.
With CC(C)C[C@H](NC(=O)C[C@H](O)[C@H](CC(C)C)NC(=O)[C@H](Cc1c[nH]cn1)NC(=O)CNC(=O)[C@@H](NC(=O)[C@H](C)NC(=O)[C@H](Cc1c[nH]c2ccccc12)NC(=O)[C@H](CCC(N)=O)NC(=O)[C@@H](Cc1ccccc1)NC(=O)COCCOCCNC(=O)CCC(C(=O)O)N1CCN(CC(=O)O)CCN(CC(=O)O)CC1)C(C)C)C(N)=O (stereo partly drawn) [^177Lu-NODAGA-PEG2-RM26, metal not drawn] the “Intact radiopeptide, 5 min pi (+ phosphoramidon)” value [1] was greater than 96% and the “Intact radiopeptide, 5 min pi” value [1] was 64.0 ± 2.0%.
